The results in this text go back to ChEMBL document CHEMBL4602726, “Discovery of the First Vitamin K Analogue as a Potential Treatment of Pharmacoresistant Seizures” (J Med Chem, 2020).

The nature of series [1]: Toxicity in mouse HT22 cells assessed as inhibition of cell viability at 50 uM incubated for 48 hrs by Cell-titer-Blue dye based fluorescence spectrophotometry relative to control. Set-up: species or system HT-22. The settings on record: read-out: Activity. An outline of the steps:
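HT-22 cells in DMEM high glucose with 10% FBS, 2000 per well. Serially diluted compound added after 12 h, incubated 48 h. […] Background subtracted, normalized to control wells.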

The nature of series [2]: Toxicity in CF1 mouse assessed as induction of lethargy. The settings on record: in vivo.
Series [3] can be described thus: Toxicity in CF1 mouse assessed as induction of lethality measured after electric stimulation after 24 hrs at >500 mg/kg. The conditions noted are these: in vivo. Type of series: organism-based.
Series [4] in a line: Toxicity in CF1 mouse assessed as induction of motor impairment during acute (1 hr) observation period up to 800 mg/kg by rotarod assay. The settings on record: in vivo. It counts as organism-based. An outline of the steps: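 Rotarod at 6 rpm on the same animals immediately before 6 Hz stimulation, 1 h after ip dosing. A mouse falling three times within one minute was scored impaired.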
For orientation: The rotarod test checks motor coordination on a turning rod.

A further series relates to Mus musculus. Kind of series: Anti-seizure activity in ip dosed CF1 mouse assessed as attenuation of clonic forebrain seizures treated 1 hr before PTZ dosing and measured after 30 mins by scPTZ test. Type of series: functional. An outline of the steps:
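Male CF-1 mice, n=8 per dose, given compound ip in 0.5% HPMC. PTZ 85 mg/kg s.c. in the neck at 1 h. Animals observed 30 min in isolation cages for clonic spasms lasting 3–5 s; those without spasms counted protected.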

The nature of series [5]: Drug level in CD1 mouse plasma at 400 mg/kg, ip after 4 hrs by LC-MS/MS analysis. Type of series: ADME, organism-based. An outline of the steps: (§1)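 Male mice fasted overnight and given ip dose in 95% Miglyol 840/5% DMSO. Plasma precipitated 3:1 with acetonitrile plus internal standard. Brain homogenized 3:1 in PBS, then acetonitrile extraction. LC-MS/MS in MRM mode, standard curve 1 ng/mL–10 μg/mL. Ratio = mean tissue (ng/g) over mean plasma (ng/mL) concentration.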

Series [6] in a line: Drug level in CD1 mouse plasma at 400 mg/kg, ip after 8 hrs by LC-MS/MS analysis. It counts as ADME, organism-based. An outline of the steps:
as §1

Series [7] can be described thus: Drug level in CD1 mouse brain at 400 mg/kg, ip after 0.5 hrs by LC-MS/MS analysis. It counts as ADME, organism-based. The settings on record: read-out: Drug uptake. An outline of the steps: as §1
Series [8] in a line: Ratio of drug level in brain to plasma in CD1 mouse at 400 mg/kg, ip after 1 hr by LC-MS/MS analysis. Type of series: ADME, organism-based. The settings on record: brain and plasma, read-out: BPR. An outline of the steps:
as §1

Series [9] in a line: Ratio of drug level in brain to plasma in CD1 mouse at 400 mg/kg, ip after 2 hrs by LC-MS/MS analysis. Type of series: ADME, organism-based. The settings on record: brain and plasma, read-out: BPR. The procedure, abridged:
as §1

Series [10] can be described thus: Tmax in CD1 mouse at 20 mg/kg, ip measured after 0.083 to 24 hrs by LC-MS/MS analysis. Type of series: ADME, organism-based. The settings on record: in vivo.
Series [11] addresses Voltage-gated inwardly rectifying potassium channel KCNH2 (Homo sapiens, UniProt Q12809). In words: Inhibition of human ERG.
A short description of series [12]: Drug level corresponding to free EC50 in CD1 mouse at 200 to 400 mg/kg, ip by LC-MS/MS analysis. It counts as ADME, organism-based. The conditions noted are these: in vivo.
Series [13] can be described thus: Drug reactivity with 2-mercaptoethanol measured over 6 hrs. It counts as physicochemical.
Series [14] in a line: Cmax in CD1 mouse at 5 mg/kg, iv measured after 0.083 to 24 hrs by LC-MS/MS analysis. Set-up: dose 5 mg/kg, route intravenous. It counts as ADME, organism-based. The conditions noted are these: in vivo. An outline of the steps: (§2)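 Male CD-1 mice, 3 per route. Oral and ip at 20 mg/kg by gavage needle; iv at 5 mg/kg by tail vein. Vehicles were 20% DMA:40% PEG300:40% H2O for oral/iv and 5% DMSO:95% Neobee for ip. Blood sampled 0.083–24 h, plasma protein-precipitated with acetonitrile plus internal standard, LC-MS/MS (MRM). Non-compartmental analysis, linear trapezoidal AUC.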

Series [15] is described as follows: Cmax in CD1 mouse at 20 mg/kg, po measured after 0.083 to 24 hrs by LC-MS/MS analysis. It counts as ADME, organism-based. The settings on record: in vivo. Set-up: dose 20 mg/kg, route oral. The procedure, abridged: as §2
A short description of series [16]: AUClast in CD1 mouse at 5 mg/kg, iv measured after 0.083 to 24 hrs by LC-MS/MS analysis. Type of series: ADME, organism-based. Set-up: dose 5 mg/kg, time upper 24 hr, time lower 0.083 hr, route intravenous. The conditions noted are these: in vivo. The procedure, abridged:
as §2

Series [17] in a line: AUClast in CD1 mouse at 20 mg/kg, po measured after 0.083 to 24 hrs by LC-MS/MS analysis. It counts as ADME, organism-based. Set-up: time 0.083-24 hr, dose 20 mg/kg, route oral. The settings on record: in vivo. The procedure, abridged: as §2
For the next series, the target named is Cytochrome P450 3A4 (Homo sapiens, UniProt P08684). Kind of series: Inhibition of CYP3A4 in human liver microsomes using isoform-specific probe substrates incubated for 15 to 30 mins by LC-MS/MS analysis. Type of series: ADME. The procedure, abridged:
(§3)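 Pooled mixed-gender human liver microsomes 0.2 mg/mL in 100 mM potassium phosphate with 2 mM NADPH. Isoform-specific probe substrates near Km. Organic solvent ≤1% final. Incubated 37°C for 15–30 min, quenched with acetonitrile plus internal standard. Probe metabolites measured by LC-MS/MS; percent inhibition versus vehicle, IC50 by variable-slope sigmoid fit.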
A general note: Liver microsomes are vesicles of endoplasmic reticulum, rich in cytochrome P450 enzymes.

The target in the next series is T1, Cytochrome P450 2B6 (Homo sapiens, UniProt P20813).
T1 sequence (P20813 whole entry): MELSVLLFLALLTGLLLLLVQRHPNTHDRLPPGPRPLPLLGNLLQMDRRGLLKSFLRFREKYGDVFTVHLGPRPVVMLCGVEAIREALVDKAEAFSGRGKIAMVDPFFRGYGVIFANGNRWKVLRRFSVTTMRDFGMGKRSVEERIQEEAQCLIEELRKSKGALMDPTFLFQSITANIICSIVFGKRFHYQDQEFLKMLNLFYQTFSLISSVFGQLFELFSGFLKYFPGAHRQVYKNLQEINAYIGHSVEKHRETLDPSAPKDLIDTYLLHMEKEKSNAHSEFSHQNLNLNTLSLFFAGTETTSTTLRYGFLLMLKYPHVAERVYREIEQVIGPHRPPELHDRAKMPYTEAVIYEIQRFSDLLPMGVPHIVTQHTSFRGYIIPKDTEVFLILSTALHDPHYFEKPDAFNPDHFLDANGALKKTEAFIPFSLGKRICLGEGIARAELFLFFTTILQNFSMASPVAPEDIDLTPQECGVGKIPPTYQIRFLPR
Kind of series: Inhibition of CYP2B6 in human liver microsomes using isoform-specific probe substrates incubated for 15 to 30 mins by LC-MS/MS analysis. Type of series: ADME. The procedure, abridged:
as §3

The target in another series is T2, Cytochrome P450 2C8 (Homo sapiens, UniProt P10632).
T2 sequence (P10632 whole entry): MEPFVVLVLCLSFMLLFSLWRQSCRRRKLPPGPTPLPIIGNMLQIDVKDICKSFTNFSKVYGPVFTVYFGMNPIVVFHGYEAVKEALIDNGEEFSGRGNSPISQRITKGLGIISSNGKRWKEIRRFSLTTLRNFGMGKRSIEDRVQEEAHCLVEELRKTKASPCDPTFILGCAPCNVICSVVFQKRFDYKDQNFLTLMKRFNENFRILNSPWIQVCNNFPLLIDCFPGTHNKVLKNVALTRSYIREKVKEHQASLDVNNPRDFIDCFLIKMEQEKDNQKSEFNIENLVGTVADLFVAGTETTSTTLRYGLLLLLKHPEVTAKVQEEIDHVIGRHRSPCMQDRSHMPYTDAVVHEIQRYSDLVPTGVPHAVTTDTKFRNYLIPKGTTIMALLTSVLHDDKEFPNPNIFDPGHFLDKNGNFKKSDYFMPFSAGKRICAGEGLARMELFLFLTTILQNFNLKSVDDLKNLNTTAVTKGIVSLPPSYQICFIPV
In words: Inhibition of CYP2C8 in human liver microsomes using isoform-specific probe substrates incubated for 15 to 30 mins by LC-MS/MS analysis. It counts as ADME. An outline of the steps: as §3

Chain of Voltage-gated inwardly rectifying potassium channel KCNH2 (Q12809 whole entry): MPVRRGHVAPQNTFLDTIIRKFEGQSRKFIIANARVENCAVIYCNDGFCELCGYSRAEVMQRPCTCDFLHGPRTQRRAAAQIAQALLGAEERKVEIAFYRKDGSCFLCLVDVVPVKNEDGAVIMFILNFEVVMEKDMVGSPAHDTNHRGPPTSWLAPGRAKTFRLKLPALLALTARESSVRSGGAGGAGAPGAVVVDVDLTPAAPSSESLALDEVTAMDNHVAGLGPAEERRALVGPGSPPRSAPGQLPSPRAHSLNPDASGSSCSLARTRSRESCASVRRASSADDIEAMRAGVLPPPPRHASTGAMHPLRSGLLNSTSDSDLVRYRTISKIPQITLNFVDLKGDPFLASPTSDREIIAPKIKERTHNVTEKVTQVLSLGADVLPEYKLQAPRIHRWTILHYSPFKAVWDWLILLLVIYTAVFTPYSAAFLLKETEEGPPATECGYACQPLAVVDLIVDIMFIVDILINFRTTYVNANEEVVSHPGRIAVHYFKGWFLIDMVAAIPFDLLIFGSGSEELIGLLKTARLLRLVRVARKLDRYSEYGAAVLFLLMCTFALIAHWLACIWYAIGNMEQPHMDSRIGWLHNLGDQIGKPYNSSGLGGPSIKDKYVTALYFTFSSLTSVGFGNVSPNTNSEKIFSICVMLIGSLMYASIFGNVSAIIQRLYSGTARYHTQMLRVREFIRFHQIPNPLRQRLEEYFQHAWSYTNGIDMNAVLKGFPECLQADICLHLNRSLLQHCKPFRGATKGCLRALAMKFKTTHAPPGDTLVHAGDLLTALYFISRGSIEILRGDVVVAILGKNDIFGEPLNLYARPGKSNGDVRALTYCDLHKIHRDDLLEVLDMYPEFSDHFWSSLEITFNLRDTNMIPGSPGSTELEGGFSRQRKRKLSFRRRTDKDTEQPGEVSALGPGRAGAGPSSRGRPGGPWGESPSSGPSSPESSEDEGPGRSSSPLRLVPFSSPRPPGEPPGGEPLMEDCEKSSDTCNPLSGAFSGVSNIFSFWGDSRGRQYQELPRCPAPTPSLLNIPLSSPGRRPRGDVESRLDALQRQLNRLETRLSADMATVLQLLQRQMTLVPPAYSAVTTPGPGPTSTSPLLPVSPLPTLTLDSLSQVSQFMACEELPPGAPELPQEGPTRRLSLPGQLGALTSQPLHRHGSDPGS
Chain of Cytochrome P450 3A4 (P08684 whole entry, canonical isoform): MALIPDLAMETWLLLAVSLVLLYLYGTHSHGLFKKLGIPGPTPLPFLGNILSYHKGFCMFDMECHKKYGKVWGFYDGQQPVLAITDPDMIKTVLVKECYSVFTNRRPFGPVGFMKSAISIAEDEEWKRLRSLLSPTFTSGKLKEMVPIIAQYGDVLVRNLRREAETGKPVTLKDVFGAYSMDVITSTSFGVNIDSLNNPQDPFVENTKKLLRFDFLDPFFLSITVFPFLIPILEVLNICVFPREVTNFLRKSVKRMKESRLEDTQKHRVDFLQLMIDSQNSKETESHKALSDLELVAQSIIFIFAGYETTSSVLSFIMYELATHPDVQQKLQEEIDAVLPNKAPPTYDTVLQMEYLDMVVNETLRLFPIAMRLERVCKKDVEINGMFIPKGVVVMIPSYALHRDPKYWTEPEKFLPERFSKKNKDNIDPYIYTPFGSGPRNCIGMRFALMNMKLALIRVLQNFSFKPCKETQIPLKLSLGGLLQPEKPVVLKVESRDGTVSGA

The term ED50 denotes the dose at which the effect has come halfway, by size or by number of responders. In general, Tmax refers to the time at which the peak concentration occurs. As usually defined, the IC50 is the concentration that inhibits the measured activity by half. For orientation: Cmax means the highest concentration seen after dosing. For orientation: AUC(0-t) means the area under the concentration-time curve up to a stated or last time point. The low end stands for low exposure, the high end for high exposure. For `CC(C)CCNC1=CC(=O)c2ccccc2C1=O`, the inhibition at 48 h, 50 µM in [1] turned out to be 17.8%. For the same compound, the Activity result in series [2] is given as “Toxic”; in series [3], “Toxic”; in [4], “Non-Toxic”. Moreover, in the series on Mus musculus, the ED50 came out at 349 mg/kg. In addition, in series [5], the concentration at 4 h was 3740 ng/mL. The compound further yielded a concentration at 8 h in series [6] of 3220 ng/mL. Further, the concentration at 0.5 h in series [7] is 3320 ng/g. The Kp at 1 h in [8] stood at 2.33. The Kp at 2 h in [9] worked out at 1.79. Further, the Tmax in series [10] is 1 h. In addition, the IC50 in series [11] was greater than 30 µM; against Cytochrome P450 3A4 it was greater than 100 µM; on Cytochrome P450 2B6, 39.3 µM; against Cytochrome P450 2C8 it was 54.1 µM. For the same compound, the “Drug uptake(free)” value in [12] came to 123 nM. The Drug metabolism result in [13] is listed as “Metabolite_Notdetected”. In addition, the Cmax amounted to 1910 ng/mL in series [14] and 1020 ng/mL in series [15]. Also, the exposure AUC(0-t) is 636 ng·h/mL in series [16] and 903 ng·h/mL in [17].
